Some results are limits rather than exact numbers.

Here are results for eleven compounds from ChEMBL document CHEMBL1148384, “Design and synthesis of peptidomimetic protein farnesyltransferase inhibitors as anti-Trypanosoma brucei agents” (J Med Chem, 2004).

Assay [1] relates to NIH3T3. Nature of the assay: Effective dose against murine 3T3 fibroblasts cells. It is filed as functional. The conditions noted are these: Mus musculus, read-out: ED50 (the source's name). Summed up: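 Murine 3T3 fibroblasts were grown in RPMI 1640 with 10% FBS and held 72 h with compound at 37 °C, 5% CO2.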
The subject of assay [2] is Trypanosoma brucei brucei. The assay can be described thus: Effective dose required to inhibit the growth of Trypanosoma brucei. As to conditions: read-out: ED50 (the source's name). It is filed as functional. Summed up: (§1)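 Bloodstream-form strain 427 was grown in HMI-9 with 10% FBS at 37 °C, 5% CO2. Cells were seeded at 1 × 10^4 trypomastigotes/well in triplicate, with serial dilutions from 20 mM DMSO stocks. Growth was read with Alamar Blue at 48 h, pentamidine served as positive control, and ED50 was fitted from the curves.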

The test system of assay [3] is Trypanosoma brucei rhodesiense. Nature of the assay: Effective dose required to inhibit the growth of Trypanosoma brucei rhodesiense. The format is functional. As to conditions: read-out: ED50 (the source's name). Summed up: (§2)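 Bloodstream-form trypomastigotes of strain STIB 900 were grown in HMI-18 with nonessential amino acids, glucose and 15% heat-inactivated FCS at 37 °C, 5% CO2. Compounds were given as serial dilutions, in triplicate, from 1 × 10^4 cells/well. Cultures ran 72 h before Alamar Blue read-out, and ED50 was fitted.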

Assay [4] concerns protein farnesyltransferase (Trypanosoma brucei). Nature of the assay: Inhibition of Trypanosoma brucei protein farnesyltransferase at 50 nM concentration (65-74%).
The test system is the same in assay [5]. Nature of the assay: Inhibition of Trypanosoma brucei protein farnesyltransferase at 50 nM (29-41%).
In assay [6] the test system is Trypanosoma brucei rhodesiense. The assay can be described thus: Dose required to inhibit growth of Trypanosoma brucei rhodesiense; 14->60 uM. As to conditions: read-out: ED50 (the source's name). The format is functional. Summed up:
as §2

Assay [7] addresses protein farnesyltransferase (Trypanosoma brucei). Nature of the assay: Inhibition of Trypanosoma brucei protein farnesyltransferase at 50 nM.
For assay [8], the system named is protein farnesyltransferase (Trypanosoma brucei). Nature of the assay: Inhibition of against Trypanosoma brucei protein farnesyltransferase at 50 nM concentration.
Assay [9] addresses Protein farnesyltransferase (Homo sapiens, UniProt P49354+P49356). The assay can be described thus: Inhibition of mammalian protein farnesyltransferase. It is filed as protein-complex assay.
In assay [10] the test system is NIH3T3. Nature of the assay: Dose required to block Ras farnesylation in mouse 3T3 fibroblasts. The format is functional. As to conditions: read-out: ED50 (the source's name).
The target of assay [11] is protein farnesyltransferase (Trypanosoma brucei). Nature of the assay: Inhibition of Trypanosoma brucei protein farnesyltransferase.
The subject of assay [12] is Trypanosoma brucei brucei. The assay can be described thus: Dose required to inhibit growth of Trypanosoma brucei; 1-5 uM. It is filed as functional. The conditions noted are these: read-out: ED50. Summed up: as §1
The test system of assay [13] is Trypanosoma brucei rhodesiense. The assay can be described thus: Dose required to inhibit growth of Trypanosoma brucei rhodesiense; 0.38-0.92 uM. As to conditions: read-out: ED50. The format is functional. Summed up:
as §2

The test system of assay [14] is protein farnesyltransferase (Trypanosoma brucei). The assay can be described thus: Inhibition of Trypanosoma brucei protein farnesyltransferase at 50 nM (0-17%).

A word on the inhibition: it is the relative decrease from the control value, in per cent. A low value points to a weak effect. Regarding `CSCC[C@H](NC(=O)c1ccc(NCc2cncn2Cc2cccc(C)c2)cc1-c1ccccc1)C(=O)O`, the EC50 in the assay on NIH3T3 [1] was over 10 µM; in assay [2], over 10 µM; in assay [3], over 60 µM. Further, in assay [4], the inhibition was at most 74%.
On to `CSCC[C@H](NC(=O)c1ccc(NCc2cncn2Cc2cccc(C#N)c2)cc1-c1ccccc1)C(=O)O`, for which the EC50 is over 10 µM in the assay with NIH3T3 [1], over 10 µM in assay [2] and over 60 µM in assay [3]. In addition, in [4], the inhibition was at most 74%.
Consider `CSCC[C@H](NC(=O)c1ccc(NCc2cncn2Cc2ccccc2C#N)cc1-c1ccccc1)C(=O)O`, for which the results for the EC50 (in the assay with NIH3T3 [1]; in assay [2]; in [3]) were over 10 µM, over 10 µM and over 60 µM, respectively. For the same compound, the inhibition in [5] is at most 41%.
Usually IC50 stands for the midpoint of a concentration-inhibition curve. Low values mean greater potency, high ones weaker potency. As to `CSCC[C@H](NC(=O)c1ccc(NCc2cncn2Cc2ccc(-c3ccccc3)cc2)cc1-c1ccccc1)C(=O)O`, the EC50 in assay [6] was over 60 µM; in assay [2], over 10 µM. Besides, the IC50 in [7] is 0.008 µM. The compound further showed an inhibition in [8] of 85.6%.
For `CSCC[C@H](NC(=O)c1ccc(CNCc2c[nH]cn2)cc1-c1ccccc1C)C(=O)O`, the EC50 in the assay on NIH3T3 [1] is over 25 µM; in assay [2], 1 µM; in [3] it was 0.2 µM; in the assay with NIH3T3 [10] it was 0.02 µM. The IC50 in assay [9] stood at 0.00086 µM; in assay [11] it was 0.0018 µM. This compound yielded an inhibition in assay [8] of 96.1%.
As to `CSCC[C@H](NC(=O)c1ccc(NC(=O)Cc2cncn2C)cc1-c1ccccc1C)C(=O)O`, the EC50 is over 25 µM in the assay with NIH3T3 [1], over 25 µM in [2] and over 60 µM in assay [3]. In [11], the IC50 was 0.0066 µM. The same compound had an inhibition in [8] of 83.2%.
As for `CSCC[C@H](NC(=O)c1ccc(NCc2cncn2Cc2ccccc2C)cc1-c1ccccc1)C(=O)O`, the results for the EC50 (in the assay with NIH3T3 [1]; in assay [2]; in assay [3]) were over 10 µM, over 10 µM and over 60 µM, respectively. This compound also returned an inhibition in [5] of at most 41%.
Take `COC(=O)[C@H](CCSC)NC(=O)c1ccc(NC[C@@H](N)CS)cc1-c1ccccc1`: the EC50 in the assay with NIH3T3 [1] is over 25 µM; in [2] it was 0.7 µM. In [11], this compound had an IC50 of 0.04 µM.
With `COC(=O)[C@H](CCSC)NC(=O)c1ccc(NCc2cncn2Cc2cccc(C#N)c2)cc1-c1ccccc1`, the EC50 in the assay on NIH3T3 [1] was over 10 µM; in assay [12], at most 5 µM; in [13], at most 0.92 µM. In assay [14], this compound registered an inhibition of at most 17%.
In the case of `CSCC[C@H](NC(=O)c1ccc(NCc2cncn2Cc2cccc(Cl)c2)cc1-c1ccccc1)C(=O)O`, the results for the EC50 (in the assay on NIH3T3 [1]; in assay [2]; in assay [3]) were over 10 µM, over 10 µM and over 60 µM, respectively. Besides, in assay [4], the inhibition is at most 74%.
Consider `CSCC[C@H](NC(=O)c1ccc(NCc2cncn2Cc2ccccc2Cl)cc1-c1ccccc1)C(=O)O`, for which the EC50 in the assay on NIH3T3 [1] was over 10 µM; in [2] it was over 10 µM; in assay [3], over 60 µM. The inhibition in [5] is at most 41%.
